In brackets after ≈: the same amount, converted by molar mass.
Assays:
Rattus norvegicus [1] = test: Antiinflammatory activity against formalin-induced paw edema in anaesthetized Albino rat sub-acute inflammatory model at 10 mg/kg, po for 7 days measured on day 8; type: functional
How it was run: (§1)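 Sub-acute paw edema: test compounds 20 mg/kg po daily for 7 days, diclofenac Na 10 mg/kg po; 0.1 mL 2% formalin injected subplantar into left hind paw under light ether anaesthesia on days 1 and 3, 1 h after dosing. Paw volume measured on day 1 and day 8; % anti-inflammatory activity; N = 5 rats.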

Rattus norvegicus [2] = test: Analgesic activity in Albino rat assessed as tail withdrawal response at 10 mg/kg, po after 2 hrs; type: functional
How it was run: (§2)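 Male albino rats, 120–150 g, groups of five plus untreated control; test compounds 20 mg/kg po, diclofenac Na 10 mg/kg po. Tail immersed in 55 °C water; withdrawal reaction time read 1, 2 and 3 h after dosing; percentage increase in reaction time over basal computed; mean ± SE of five animals.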

Rattus norvegicus [3] = test: Antiinflammatory activity against formalin-induced paw edema in anaesthetized Albino rat sub-acute inflammatory model at 10 mg/kg, po measured on day 1; type: functional; how it was run: as §1
Rattus norvegicus [4] = test: Antiinflammatory activity against formalin-induced paw edema in anaesthetized Albino rat acute inflammatory model at 10 mg/kg, po dosed 1 hr before formalin challenge assessed after 1 hr; type: functional
How it was run: (§3)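 Rats in groups of five plus control; test compounds 20 mg/kg po, diclofenac Na 10 mg/kg po, given 1 h before 0.1 mL 2% formalin injected subplantar into left hind paw under light ether anaesthesia. Paw volume by water plethysmometer at 0 and 1, 2, 3, 4 h after formalin; % anti-inflammatory activity versus control; mean ± SE, N = 5.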

Rattus norvegicus [5] = test: Analgesic activity in Albino rat assessed as tail withdrawal response at 10 mg/kg, po after 1 hr; type: functional; how it was run: as §2
Rattus norvegicus [6] = test: Antiinflammatory activity against turpentine oil-induced granuloma pouch in anaesthetized Albino rat sub-acute inflammatory model at 10 mg/kg, po 1 hr before turpentine oil challenge for 7 days assessed after 8 days; type: functional
How it was run: (§4)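 Dorsal subcutaneous pouch made in ether-anaesthetised rats with 2 mL air, then 0.5 mL turpentine oil. Test compounds 20 mg/kg po, diclofenac Na 10 mg/kg po, started 1 h before turpentine and continued 7 days. Exudate aspirated on day 8 under anaesthesia; volume measured; % inhibition = (Vcontrol − Vtreated)/Vcontrol × 100; N = 5.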

Rattus norvegicus [7] = test: Antiinflammatory activity against formalin-induced paw edema in anaesthetized Albino rat acute inflammatory model at 10 mg/kg, po dosed 1 hr before formalin challenge assessed after 4 hrs; type: functional; how it was run: as §3
Rattus norvegicus [8] = test: Toxicity in Albino rat assessed as induction of gastric ulceration at 300 mg/kg, po twice a day after 2 hrs; type: organism-based, Stomach; design: dose 300 mg/kg, route oral; conditions: in vivo
How it was run: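 Male albino rats (180–200 g), five per group, fasted 12 h with water ad libitum. Oral dosing at 300 mg/kg; the results text gives two doses at a 2 h interval, while the methods give two equal doses at 0 and 12 h over three days. Controls received 1% gum acacia orally. Rats were killed with ether 6 h after the last dose, and stomachs were inspected grossly for ulceration and hyperemia.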

Rattus norvegicus [9] = test: Antiinflammatory activity against formalin-induced paw edema in anaesthetized Albino rat acute inflammatory model at 10 mg/kg, po dosed 1 hr before formalin challenge assessed after 3 hrs; type: functional; how it was run: as §3
Rattus norvegicus [10] = test: Antiinflammatory activity against formalin-induced paw edema in anaesthetized Albino rat acute inflammatory model at 10 mg/kg, po dosed 1 hr before formalin challenge assessed after 2 hrs; type: functional; how it was run: as §3
Rattus norvegicus [11] = test: Analgesic activity in Albino rat assessed as tail withdrawal response at 10 mg/kg, po after 3 hrs; type: functional; how it was run: as §2
Rattus norvegicus [12] = test: Antiinflammatory activity against formalin-induced paw edema in anaesthetized Albino rat acute inflammatory model at 20 mg/kg, po dosed 1 hr before formalin challenge assessed after 1 hr; type: functional; how it was run: as §3
Pseudomonas aeruginosa = test: Antimicrobial activity against Pseudomonas aeruginosa ATCC 27853 after 24 hrs by twofold serial dilution method; type: functional; conditions: ATCC 27853, 24 h
How it was run: (§5)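 Broth microdilution in Müller–Hinton broth on compounds with agar-diffusion inhibition zones ≥14 mm (disks with 1 mg/mL in DMSO, 37 °C, 24 h, triplicate).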

Klebsiella pneumoniae = test: Antimicrobial activity against Klebsiella pneumoniae clinical isolate after 24 hrs by twofold serial dilution method; type: functional; how it was run: as §5
Bacillus subtilis = test: Antimicrobial activity against Bacillus subtilis NRRL B-14819 after 24 hrs by twofold serial dilution method; type: functional; how it was run: as §5
Rattus norvegicus [13] = test: Antiinflammatory activity against turpentine oil-induced granuloma pouch in anaesthetized Albino rat sub-acute inflammatory model at 20 mg/kg, po 1 hr before turpentine oil challenge for 7 days assessed after 8 days; type: functional; how it was run: as §4
Rattus norvegicus [14] = test: Antiinflammatory activity against formalin-induced paw edema in anaesthetized Albino rat acute inflammatory model at 20 mg/kg, po dosed 1 hr before formalin challenge assessed after 3 hrs; type: functional; how it was run: as §3
Micrococcus luteus = test: Antimicrobial activity against Micrococcus luteus ATCC 21881 after 24 hrs by twofold serial dilution method; type: functional; conditions: ATCC 21881, 24 h; how it was run: as §5
Rattus norvegicus [15] = test: Antiinflammatory activity against formalin-induced paw edema in anaesthetized Albino rat acute inflammatory model at 20 mg/kg, po dosed 1 hr before formalin challenge assessed after 2 hrs; type: functional; how it was run: as §3
Rattus norvegicus [16] = test: Antiinflammatory activity against formalin-induced paw edema in anaesthetized Albino rat acute inflammatory model at 20 mg/kg, po dosed 1 hr before formalin challenge assessed after 4 hrs; type: functional; how it was run: as §3
Rattus norvegicus [17] = test: Analgesic activity in Albino rat assessed as tail withdrawal response at 20 mg/kg, po after 1 hr; type: functional; how it was run: as §2
Staphylococcus aureus = test: Antimicrobial activity against Staphylococcus aureus ATCC 6538 after 24 hrs by twofold serial dilution method; type: functional; conditions: ATCC 6538, 24 h; how it was run: as §5
Rattus norvegicus [18] = test: Antiinflammatory activity against formalin-induced paw edema in anaesthetized Albino rat sub-acute inflammatory model at 20 mg/kg, po measured on day 1; type: functional; how it was run: as §1
Escherichia coli = test: Antimicrobial activity against Escherichia coli ATCC 25922 after 24 hrs by twofold serial dilution method; type: functional; conditions: ATCC 25922, 24 h; how it was run: as §5
[19] = Acute toxicity in Albino rat after 24 hrs; type: organism-based; conditions: in vivo, read-out: ALD50
How it was run: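 Male rats, 180–200 g, groups of five, fasted 24 h before dosing; compounds given orally in graded doses of 0.1–3.0 g/kg; mortality recorded at each dose level after 24 h to estimate approximate acute lethal dose (ALD50).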

Rattus norvegicus [20] = test: Analgesic activity in Albino rat assessed as tail withdrawal response at 20 mg/kg, po after 2 hrs; type: functional; how it was run: as §2
Rattus norvegicus [21] = test: Analgesic activity in Albino rat assessed as tail withdrawal response at 20 mg/kg, po after 3 hrs; type: functional; how it was run: as §2
Rattus norvegicus [22] = test: Antiinflammatory activity against formalin-induced paw edema in anaesthetized Albino rat sub-acute inflammatory model at 20 mg/kg, po for 7 days measured on day 8; type: functional; how it was run: as §1

Compound: O=C([O-])Cc1ccccc1Nc1c(Cl)cccc1Cl.[Na+] [DICLOFENAC SODIUM]
- Activity (Rattus norvegicus [1]): 46%
- Activity (Rattus norvegicus [2]): 55%
- Activity (Rattus norvegicus [3]): 40%
- Activity (Rattus norvegicus [4]): 17%
- Activity (Rattus norvegicus [5]): 26%
- Activity (Rattus norvegicus [6]): 73%
- Activity (Rattus norvegicus [7]): 45%
- Activity (Rattus norvegicus [8]): Toxic
- Activity (Rattus norvegicus [9]): 44%
- Activity (Rattus norvegicus [10]): 40%
- Activity (Rattus norvegicus [11]): 79%

Compound: CCOC(=O)/C(C#N)=C1/SC(C(=O)Nc2c(C)n(C)n(-c3ccccc3)c2=O)=C(N)N1c1ccccc1
- Activity (Rattus norvegicus [12]): 30%
- MIC (Pseudomonas aeruginosa): 50 µg/mL (≈ 96.8 µM)
- MIC (Klebsiella pneumoniae): 50 µg/mL (≈ 96.8 µM)
- MIC (Bacillus subtilis): 12.5 µg/mL (≈ 24.2 µM)
- Activity (Rattus norvegicus [13]): 53%
- Activity (Rattus norvegicus [14]): 38%
- MIC (Micrococcus luteus): 25 µg/mL (≈ 48.4 µM)
- Activity (Rattus norvegicus [15]): 26%
- Activity (Rattus norvegicus [16]): 29%
- Activity (Rattus norvegicus [17]): 32%
- MIC (Staphylococcus aureus): 12.5 µg/mL (≈ 24.2 µM)
- Activity (Rattus norvegicus [18]): 29%
- Activity (Rattus norvegicus [8]): Non-toxic
- MIC (Escherichia coli): 50 µg/mL (≈ 96.8 µM)
- LD50 at 24 h [19]: > 3000 mg/kg
- Activity (Rattus norvegicus [20]): 50%
- Activity (Rattus norvegicus [21]): 67%
- Activity (Rattus norvegicus [22]): 31%
